Compound activity as filed in PubChem.
This is a sample that favours compounds with a hit; in the whole collection about 3.1% have one here.
UBC13 polyUb: human UBC13 polyubiquitination inhibition | UBC13 polyubiquitin chain formation, TR-FRET | hit rate 0.47% among 330,000 | inhibition, % at 20 µM | P61088 | AID 485273; in the data active = inhibition above about 45%, passing the limit was not always enough
MEKK2 mut-MEK5: signal of MEK5 binding to mutant human MEKK2 PB1 domain | bead flow cytometry, Alexa488-MEK5 binding to MEKK2 mutant | percent response, % at 10 µM | hit rate 0.35% among 290,000 | AID 1530; in the data active = percent response above about 24%, passing the limit was not always enough
MEKK3 PB1 HTS: modulators (inhibitors or enhancers) of MEK5 binding to human MEKK3 PB1 domain; bead-based flow cytometry, Alexa488-MEK5 binding to MEKK3; actives lie on both sides; 0 = blocked by unlabeled MEK5, 100 = vehicle; binding response (% of control), % at 10 µM; hit rate 1.4% among 290,000; AID 1529;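 active = binding response more than 3 SD above or below the average of its plate-row segment, actives on both sides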;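 also: Alexa488 bead fluorescence after subtracting the streptavidin-only scavenger bead signal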
Apaf-1 inh: inhibitors of human Apaf-1 apoptosome | hit rate 0.71% among 330,000 | reconstituted apoptosome caspase-3 activity, DEVD-Rh110 fluorescence | O14727 | inhibition, % at 20 µM; active = inhibition of at least 40% at 20 µM;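 also: plate controls were DMSO wells for no effect and DEVD-CHO caspase inhibitor wells for full effect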
Target sequence (O14727 whole entry, looked up): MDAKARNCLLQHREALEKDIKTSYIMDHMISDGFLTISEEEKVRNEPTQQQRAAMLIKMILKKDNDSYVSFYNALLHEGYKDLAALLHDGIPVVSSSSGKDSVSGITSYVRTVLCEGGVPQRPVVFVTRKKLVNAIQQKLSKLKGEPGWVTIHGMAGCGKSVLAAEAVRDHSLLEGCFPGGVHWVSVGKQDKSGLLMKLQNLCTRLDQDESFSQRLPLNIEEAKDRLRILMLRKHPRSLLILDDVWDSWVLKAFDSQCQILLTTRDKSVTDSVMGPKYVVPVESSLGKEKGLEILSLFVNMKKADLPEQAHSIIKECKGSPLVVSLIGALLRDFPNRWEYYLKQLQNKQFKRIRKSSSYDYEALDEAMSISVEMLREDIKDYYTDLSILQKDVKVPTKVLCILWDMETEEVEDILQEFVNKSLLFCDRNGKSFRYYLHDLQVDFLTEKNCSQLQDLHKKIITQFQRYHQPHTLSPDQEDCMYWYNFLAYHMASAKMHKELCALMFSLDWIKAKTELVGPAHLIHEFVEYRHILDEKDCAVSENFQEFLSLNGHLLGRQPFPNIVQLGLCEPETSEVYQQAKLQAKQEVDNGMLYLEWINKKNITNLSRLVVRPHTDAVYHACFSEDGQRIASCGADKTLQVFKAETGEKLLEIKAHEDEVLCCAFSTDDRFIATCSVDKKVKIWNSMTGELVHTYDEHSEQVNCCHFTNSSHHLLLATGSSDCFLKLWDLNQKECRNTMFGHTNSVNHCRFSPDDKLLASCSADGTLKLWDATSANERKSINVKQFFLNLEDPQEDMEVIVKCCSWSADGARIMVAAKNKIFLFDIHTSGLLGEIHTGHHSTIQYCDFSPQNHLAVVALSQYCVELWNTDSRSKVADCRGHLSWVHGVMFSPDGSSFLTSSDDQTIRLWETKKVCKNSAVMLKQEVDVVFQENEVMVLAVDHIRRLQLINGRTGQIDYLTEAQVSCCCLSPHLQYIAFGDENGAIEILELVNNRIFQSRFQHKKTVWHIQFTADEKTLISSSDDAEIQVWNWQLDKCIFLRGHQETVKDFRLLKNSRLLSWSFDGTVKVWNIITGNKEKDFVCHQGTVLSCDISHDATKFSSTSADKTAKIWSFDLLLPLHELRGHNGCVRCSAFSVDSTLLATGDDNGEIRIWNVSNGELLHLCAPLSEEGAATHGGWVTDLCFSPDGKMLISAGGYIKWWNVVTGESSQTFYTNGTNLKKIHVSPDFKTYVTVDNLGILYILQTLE
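Material: reconstituted apoptosome with Apaf-1, cytochrome c, caspase-9, procaspase-3, dATP. Technique: Rh110 fluorescence intensity. Buffer or medium: pH 7.5 Hepes buffer with CHAPS, BSA, DTT. Times: 30 min plus 50 min, RT.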
PREPL inh: human PREPL enzyme inhibition; inhibition, % at 5.96 µM; Q4J6C6; AID 2751; hit rate 0.68% among 320,000; recombinant PREPL, fluorescence polarization activity-based probe; in the data active = inhibition above about 43%;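 also: 0% = enzyme with DMSO and 100% = wells lacking enzyme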
MEKK2wt PB1 HTS: raises or lowers MEK5 binding to wildtype human MEKK2 PB1 domain | AID 1531 | Q9Y2U5 | hit rate 1.1% among 290,000 | binding response (% of control), % at 10 µM | bead flow cytometry, Alexa488-MEK5 binding to MEKK2 WT; actives lie on both sides; in the data active = binding response below about 67% or above about 130%
* marks the source's active call; other numbers are inactive results; [ ] = another dose, or the depositor's remark.

For N=C1S/C(=C\c2cccc3ccccc23)C(=O)N1c1ccc(F)cc1 the results were UBC13 polyUb -24, MEKK2 mut-MEK5 0, MEKK3 PB1 HTS 144*, Apaf-1 inh 8, PREPL inh 2 and MEKK2wt PB1 HTS 102.
`CC[C@]1(C(=O)OC)[C@H]2C(=O)N(C)C(=O)[C@H]2[C@H]2CN=C(SCc3ccc(C)cc3)N21` gave Apaf-1 inh 12.
Screening CN(C)CCCN(C(=O)c1ccc([N+](=O)[O-])s1)c1nc2cc3c(cc2s1)OCCO3 returned UBC13 polyUb 10, MEKK2 mut-MEK5 20, MEKK3 PB1 HTS 102, Apaf-1 inh 17, PREPL inh 5 and MEKK2wt PB1 HTS 132.
`Cc1ccc(NC(=O)c2ccc(CN3CCc4ccccc4C3)cc2)cc1` gave UBC13 polyUb 1, Apaf-1 inh 48* and PREPL inh -1.
Screening COc1cccc2cc(C(=O)N3CCc4ccccc43)c(=O)oc12 returned UBC13 polyUb -6, MEKK2 mut-MEK5 1, MEKK3 PB1 HTS 102, Apaf-1 inh -1, PREPL inh 7 and MEKK2wt PB1 HTS 98.
`CN(CCO)c1cc(Sc2nc3ccccc3s2)c2nonc2c1[N+](=O)[O-]` gave UBC13 polyUb -30, MEKK2 mut-MEK5 0, MEKK3 PB1 HTS 98, Apaf-1 inh 52*, PREPL inh 26 and MEKK2wt PB1 HTS 100.
For O=C(NCc1ccccn1)c1cccc(S(=O)(=O)Nc2ccccc2Cl)c1 the results were UBC13 polyUb -3, Apaf-1 inh -2 and PREPL inh 2.
For Cc1ccn2c(c1)nc(=O)c1cc(S(=O)(=O)N3CCOCC3)ccc12 the results were UBC13 polyUb 0, MEKK2 mut-MEK5 -1, MEKK3 PB1 HTS 98, Apaf-1 inh 3, PREPL inh 4 and MEKK2wt PB1 HTS 100.
`COc1ccc2c(c1)[C@H]1[C@H](CO2)[C@H](c2ccccc2)[C@]2(C)C(=O)N(Cc3ccc(C)cc3)CC(=O)N12` gave UBC13 polyUb -8, Apaf-1 inh 32 and PREPL inh -3.
For CC(C)=CCC/C(C)=C/Cc1c(O)ccc(C(=O)/C=C/c2ccc(O)cc2)c1O the results were UBC13 polyUb 1, MEKK2 mut-MEK5 -1, MEKK3 PB1 HTS 99, Apaf-1 inh -2, PREPL inh -4 and MEKK2wt PB1 HTS 105.
COc1cccc(CNC(=O)[C@H](C)NC(=O)C2CCN(S(=O)(=O)c3ccccc3)CC2)c1 was read as UBC13 polyUb 8, MEKK2 mut-MEK5 3, MEKK3 PB1 HTS 102, Apaf-1 inh -2, PREPL inh 0 and MEKK2wt PB1 HTS 101.
CN(CC1CCCN(CCc2cccc(C(F)(F)F)c2)C1)C(=O)c1cc2ccccc2o1 (centres undefined) was read as UBC13 polyUb 12, MEKK2 mut-MEK5 24*, MEKK3 PB1 HTS 103, Apaf-1 inh 18 and MEKK2wt PB1 HTS 131.
For COc1cc(/C=N/N2CCN(Cc3ccccc3)CC2)cc(OC)c1OC(C)=O the results were UBC13 polyUb 5, MEKK2 mut-MEK5 3, MEKK3 PB1 HTS 105, Apaf-1 inh -6, PREPL inh -18 and MEKK2wt PB1 HTS 108.
`CC(C)CN1C(=O)/C(=C/c2c(N3CCc4ccccc4C3)nc3ccccn3c2=O)SC1=S` gave MEKK2 mut-MEK5 77* and MEKK3 PB1 HTS 22*[inhibitor].
CCOC(=O)Nc1nc2ccccc2s1 was read as UBC13 polyUb 8, MEKK2 mut-MEK5 -2, MEKK3 PB1 HTS 103, Apaf-1 inh -2, PREPL inh -1 and MEKK2wt PB1 HTS 100.
`CC1CCN(CCCNC(=O)c2cc3c(s2)-c2ccccc2OC3)CC1` gave UBC13 polyUb 35, MEKK2 mut-MEK5 11, MEKK3 PB1 HTS 104, Apaf-1 inh 10, PREPL inh 37 and MEKK2wt PB1 HTS 134*.
